Screening results from PubChem.
Autophagy mod: autophagy modulation, high-content screen; MEF GFP-LC3 puncta imaging; test concentration mostly 10 µM; calls only at 10 µM (by protocol); hit rate 0.98% among 190,000;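 active = percentage of spot-positive cells more than 3 SD above its plate mean, without a fluorescence outlier flag or 80% toxicity; inconclusive = no clear call, values can overlap the other calls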
Dynein cargo inh: blocks dynein driven cargo transport along microtubules. 3617.4 mouse cells, GR-EGFP nuclear translocation imaging; test concentration mostly 20 µM; stimulated with dexamethasone, 1 µM; active compounds read low. hit rate 0.47% among 220,000. z-score, hits read low;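 active = plate z-score of nuclear minus cytoplasmic receptor signal below a set negative limit, without overly bright fluorescence or cell loss, cut at about -3.5 in these data, passing the limit was not always enough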;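 also: z-score of nuclear minus cytoplasmic ring GR-EGFP intensity difference per well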
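Also added: dexamethasone, 1.0 µM final. Medium: tet-free, stripped-serum medium. Detection: fixed, Hoechst-stained cells imaged at 10x for EGFP. Read-out: nuclear-to-cytoplasmic GR-EGFP distribution per well. Times: induction 48 h, compound 1 h, agonist 30 min.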
Lmaj promast: inhibitors of Leishmania major promastigote growth. hit rate 9% among 200,000. Leishmania major promastigotes, resazurin fluorescence viability. inhibition, % at 10 µM; in the data active = inhibition above about 50%;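 also: promastigotes grown with compound for 44 hours at 28 °C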
MT stabilizer: microtubule stabilization, imaging screen. HeLa tubulin immunostaining HCS, 24 h; share of cells brighter than vehicle mean+2SD. % tubulin-high responders, % at 10 µM. hit rate 0.83% among 200,000. AID 2205;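 active = plate Z-score above 3 for both tubulin-high and condensed-nucleus cell shares, with cell loss under 80%, at 10 µM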;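 also: anti alpha tubulin signal scored within the nucleus-defined area of each cell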
CHOP inh: CHOP inhibition in unfolded protein response | hit rate 3.8% among 220,000 | AID 2732 | inhibition, % at 10 µM | CHO-K1 CHOP-promoter luciferase, tunicamycin-induced, 15-18 h;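 active = compounds that reduced the stress-induced luciferase reporter signal by more than about 70% of percent inhibition, limit read from the data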
bCat nuc transl: beta-catenin nuclear translocation modulation | HeLa beta-catenin nuclear translocation, immunofluorescence imaging | nuclear translocation activity, % at 5 µM | hit rate 0.3% among 190,000 | AID 1665;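 active = nuclear translocation activity above 50% at 5 µM, with a well cell count of 50 or more; inconclusive = wells under 50 cells across six images, flagged as toxic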;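 also: per-cell ratio of nuclear to cytoplasmic median beta-catenin stain intensity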
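Technique: fluorescence imaging of beta-catenin antibody stain plus DAPI / Material: human HeLa cell line / Incubation: compound treatment 24 h, 37°C, 5% CO2 / Read-out basis: % activation of per-cell nuclear versus cytoplasmic median beta-catenin signal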
L major 1uM: blocks Leishmania major promastigote growth at 1 uM, repeat screen; shares compounds with Lmaj promast; L. major promastigote growth, resazurin fluorescence, 48 h; inhibition, % at 1 µM; hit rate 13% among 1,100;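 active = inhibition above about 50% in both repeat tests, limit read from the data; inconclusive = one repeat under the set limit, the other over it; inactive = both repeats under the set limit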
Each line names hits and unclear results; the compound was inactive in the other large screens (follow-up assays come after a bar, where shown). An excerpt weighted towards active compounds, which were near 12% of everything screened.

COc1cccc(C(=O)N(Cc2ccc3c(c2)OCO3)Cc2nc3ccccc3c(=O)[nH]2)c1	Lmaj promast 82 | L major 1uM inactive
CCOC(=O)C1CCN(CC(=O)Nc2cc(S(=O)(=O)N3CCOCC3)ccc2C)CC1	none
CC(C)c1nccn1S(=O)(=O)c1cccc([N+](=O)[O-])c1	Lmaj promast 52 | L major 1uM inactive
N#Cc1cc2sc3nnc(-c4ccncc4)n3c2cc1C#N	Lmaj promast 54 (no result: bCat nuc transl) | L major 1uM inactive
O=C(CCc1ccccc1)Nc1nnc(-c2ccccn2)o1	Lmaj promast 62 | L major 1uM inactive
CCCN(CCC)CCNC(=O)C1c2ccccc2C(=O)N(CCOC)C1c1ccc(F)cc1 (stereo unspecified)	none
Cc1ccc(NC(=O)NC(=O)N(C(C)C)S(C)(=O)=O)nc1	Lmaj promast 77 | L major 1uM inactive
CC(C)(C)c1cc(C(C)(C)C)cc(S(=O)(=O)CCc2ccccn2)c1	Lmaj promast 60, CHOP inh 70 (no result: bCat nuc transl) | L major 1uM inactive
C=CCN(c1ccccc1Cl)S(=O)(=O)c1cc(C(=O)N2CCCC2)ccc1Cl	none (no result: Autophagy mod, Lmaj promast, MT stabilizer)
Cc1c(O)ccc(/C(Cc2ccc3ccccc3n2)=N\O)c1O	Lmaj promast 59 | L major 1uM inactive
COc1ccc2cc(Br)ccc2c1CC(=O)NC1CC(C)(C)NC(C)(C)C1	Lmaj promast 100 (no result: bCat nuc transl) | L major 1uM inactive
OC1(c2ccc(F)cc2)CCN(Cc2ccccc2)C1 (stereo unspecified)	Lmaj promast 88 | L major 1uM inactive
Cc1ccc(/C=C\c2nccc3c2[nH]c2ccccc23)cc1	Lmaj promast 68 | L major 1uM inactive
Cc1ccc(OCC(O)CNCc2ccccc2)cc1C (stereo unspecified)	none (no result: Autophagy mod, Lmaj promast, MT stabilizer)
C/C(N)=C(/C#N)C(=O)COC(=O)CC1CCCC1	none (no result: CHOP inh)
CCN1C=C(Cc2ccc(OC)cc2)C2=C(C1)C(c1ccc(OC)cc1)C(C#N)=C(N)O2 (stereo unspecified)	Lmaj promast 100 | L major 1uM inactive
CC(C)[C@H](NC(=O)OC(C)(C)C)c1nnc(S(=O)(=O)Cc2c(F)cccc2Cl)o1	none (no result: Autophagy mod, Dynein cargo inh, Lmaj promast, MT stabilizer, CHOP inh)
O=[N+]([O-])c1ccc(/C=N/Nc2nc(NCc3ccccc3)nc(N3CCOCC3)n2)cc1	none
CC(C)C(O)(C#CCN1CCCCC1)c1ccccc1 (stereo unspecified)	Lmaj promast 93 | L major 1uM inactive
CCOc1ccc(N(C(=O)c2cnsn2)C(C(=O)NC2CCCCC2)c2ccncc2)cc1 (stereo unspecified)	Lmaj promast 76 | L major 1uM inactive
CC(C)C(c1nnnn1C(C)(C)C)N1CCC(Cc2ccccc2)CC1 (stereo unspecified)	none
Cc1cc(-c2ccccc2)cc(-c2ccccc2)[n+]1C	Lmaj promast 59 | L major 1uM inactive
Cc1cc(C)cc(NC(=O)N2CCCC2C(=O)Nc2ccc(-n3cnnn3)cc2)c1 (stereo unspecified)	none
O=C(O)CNC(=O)c1ccc(OC(F)F)cc1	none
Cc1ccn(C)c(=N)c1	none (no result: Autophagy mod, Lmaj promast, MT stabilizer)
O=C(OCn1nnc2ccccc2c1=O)c1cc(-c2ccccc2)nc2ccccc12	none
O=C(CN1CCN(S(=O)(=O)c2ccc(F)cc2)CC1)Nc1ccc(Cl)c(C(F)(F)F)c1	none
CC1=Nc2cccc3cccc(c23)N1C	Lmaj promast 85 | L major 1uM inactive
Cc1ccc(N2C(=O)[C@@H]3C(C(=O)C(c4ccccc4)c4ccccc4)=NN[C@@H]3C2=O)cc1	none
CC(C)CCn1c(O)c(N=Nc2ccccn2)c2ccccc21	Lmaj promast 69 | L major 1uM inactive
Cc1cc(C)cc(OC(=O)C23CCC(C)(C(=O)O2)C3(C)C)c1 (stereo unspecified)	none
C/C(=N/NC(=O)CNC(=O)/C=C/c1ccco1)c1ccc(Cl)cc1	none
CCOC(=O)C1(CCCc2ccccc2)CCN(C(=O)c2ccoc2)CC1	none
Cc1ccc(N/N=C(/Sc2nnnn2-c2ccccc2)C(=O)c2ccccc2)cc1	none (no result: bCat nuc transl)
COc1ccc2c3c(cccc13)NN=C2C	Lmaj promast 101 (no result: CHOP inh, bCat nuc transl) | L major 1uM 98
Cc1cc(C)c(C#N)c(SCC(=O)c2ccccc2)n1	Lmaj promast 100 | L major 1uM inactive
COc1ccc(NC(=O)c2cccc(N3C(=O)NC4CC3(C)Oc3ccccc34)c2)cc1 (stereo unspecified)	Lmaj promast 100 (no result: bCat nuc transl) | L major 1uM inactive
Cc1ccc(S(=O)(=O)NNC(=O)C2CCN(Cc3ccccc3)CC2)cc1	Lmaj promast 85 | L major 1uM inactive
CC(C)C[C@H](N)CSSC[C@@H](N)CC(C)C	none (no result: Autophagy mod, Dynein cargo inh, Lmaj promast, MT stabilizer, bCat nuc transl)
COC1=C(N)C(=O)c2nc(-c3nc(C(=O)O)c(C)c(-c4ccc(OC)c(OC)c4O)c3N)ccc2C1=O	Lmaj promast 65, CHOP inh 81 (no result: bCat nuc transl) | L major 1uM inactive
O=C(N/N=C/c1ccc[nH]1)c1ccccc1OCc1ccccc1Cl	none
COc1ccc(CC(=O)NC(C)c2nnc(SCC(=O)c3ccc(Br)cc3)n2C)cc1 (stereo unspecified)	Lmaj promast 75 (no result: bCat nuc transl) | L major 1uM inactive
CC(=O)c1c(C)nc2cc(Cl)ccc2c1N	Lmaj promast 50 | L major 1uM inactive
CCOc1ccc(N(CC)S(=O)(=O)c2ccc3c(c2)oc(=O)n3C)cc1	Lmaj promast 57 (no result: CHOP inh) | L major 1uM inactive
N=C1/C(=C\c2ccc(-c3cccc(Cl)c3)o2)C(=O)N=C2SC=C(c3ccccc3)N12	none
Cc1c(C(=O)NCC2COc3ccccc3O2)oc2ccc(S(=O)(=O)N3CC(C)CC(C)C3)cc12 (stereo unspecified)	Lmaj promast 59 | L major 1uM inactive
Cc1sc2c(c1C)c(=O)nc1n2Cc2ccccc2-1	Lmaj promast 82 | L major 1uM inactive
O=C(Nc1ccc(CN2CCOCC2)cc1)c1cccs1	Lmaj promast 96 (no result: bCat nuc transl) | L major 1uM inactive
CSc1nc2c(c(C(F)(F)F)n1)CC(C)CC2 (stereo unspecified)	none
Cn1c2ccccc2c2cnn(CC(=O)N3CCCCC3)c(=O)c21	none (no result: Autophagy mod, Lmaj promast, MT stabilizer)
O=C(Nc1nc2ccccc2s1)c1ccc2c(c1)S(=O)(=O)c1ccccc1C2=O	none
CCOC(=O)c1c(NC(=S)Nc2ccc(C)cc2)sc2c1CCC2	none
O=C(NCCCN1CCN(c2cccc(Cl)c2)CC1)C1CCC(=O)N1Cc1ccccc1Cl (stereo unspecified)	none
Brc1cccc(-c2nnc3sc(CNC4CCCC4)cn23)c1	Lmaj promast 85 (no result: bCat nuc transl) | L major 1uM inconclusive
CC(C)NC(=O)c1ccc2c(c1)S(=O)(=O)c1ccccc1C2=O	none
O=C(NCc1ccncc1)C(=O)Nc1nc(C23CC4CC(CC(C4)C2)C3)cs1	Lmaj promast 51 (no result: bCat nuc transl) | L major 1uM inactive
N=c1c2c(n(Cc3ccccc3)c3c1CCC3)CCC2	Lmaj promast 100 (no result: CHOP inh) | L major 1uM 94
O=C(/C=C\c1ccc2c(c1)OCO2)CC1(O)C(=O)Nc2ccccc21 (stereo unspecified)	none (no result: Autophagy mod, Lmaj promast, MT stabilizer)
Cn1cc(CN2CCC(CO)CC2)c(-c2ccc(Oc3ccccc3)cc2)n1	Lmaj promast 97 | L major 1uM 75
COC(=O)CN1C(=O)C(O)(CC(=O)c2ccc(C)o2)c2ccccc21 (stereo unspecified)	none
COc1ccc(C(=O)OCCN2CCOCC2)cc1	none
CC(C)Cn1nc(NC(=O)C2CCCO2)c2cc3ccccc3nc21 (stereo unspecified)	Lmaj promast 63 (no result: CHOP inh) | L major 1uM inactive
